# Results reported in ChEMBL document CHEMBL1141317, “Pavietin, a coumarin from Aesculus pavia with antifungal activity” (2007).
# Experiments:
# Botrytis [1] = assay: Antifungal activity against Botrytis cinerea assessed as mycelial growth at 200 umol/L by filter disk method relative to control; type: functional; conditions: in the assay text read “by incorporation into PDA growth medium” for “by filter disk method”
# Outline: (§1)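 Agar-incorporation assay rather than disk. Compound in a few drops of DMSO, ultrafiltered and added to autoclaved, still-molten PDA at 50, 100 or 200 μmol L⁻¹. 1 cm mycelial plugs inoculated, 40 dishes per treatment per species. Grown 3 days at 22 °C in darkness. Mycelial growth expressed as % of DMSO-only controls (100%). Student–Neumann–Keuls test, p = 0.05.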
# Alternaria alternata [2] = assay: Antifungal activity against Alternaria alternata assessed as mycelial growth at 100 umol/L by filter disk method relative to control; type: functional; conditions: in the assay text read “by incorporation into growth medium” for “by filter disk method”; outline: as §1
# Globisporangium ultimum [3] = assay: Antifungal activity against Pythium ultimum assessed as mycelial growth at 0.15 mg/disk by filter disk method relative to control; type: functional
# Outline: (§2)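 Compound dissolved in a few drops of absolute EtOH and loaded onto 5 mm paper disks at 0.15, 1.5 or 15 mg per disk. Disks placed on PDA in 12 cm Petri dishes, 30 dishes per treatment per species. Inhibition zones measured in mm after 3 days at 27 °C. EtOH-only disk as control. Growth given as % of control (100%). Student–Neumann–Keuls test, p = 0.05.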
# Polyporus [4] = assay: Antifungal activity against Polyporus marginatus assessed as mycelial growth at 100 umol/L by filter disk method relative to control; type: functional; conditions: in the assay text read “by incorporation into growth medium” for “by filter disk method”; outline: as §1
# Penicillium expansum [5] = assay: Antifungal activity against Penicillium expansum assessed as mycelial growth at 50 umol/L […] relative to control; type: functional; outline: as §1
# Aspergillus niger [6] = assay: Antifungal activity against Aspergillus niger assessed as mycelial growth at 50 umol/L by filter disk method relative to control; type: functional; conditions: in the assay text read “by incorporation into growth medium” for “by filter disk method”; outline: as §1
# Rhizopus stolonifer [7] = assay: Antifungal activity against Rhizopus stolonifer assessed as mycelial growth at 50 umol/L by […] relative to control; type: functional; outline: as §1
# Fusarium basilici [8] = assay: Antifungal activity against Fusarium basilici assessed as mycelial growth at 0.15 mg/disk by filter disk method relative to control
# Alternaria dianthi [9] = assay: Antifungal activity against Alternaria dianthi assessed as mycelial growth at 200 umol/L by filter disk method relative to control; type: functional; conditions: in the assay text read “by incorporation into growth medium” for “by filter disk method”; outline: as §1
# Fulvia fulva [10] = assay: Antifungal activity against Cladosporium fulvum assessed as mycelial growth at 100 umol/L by filter disk method relative to control; type: functional; conditions: in the assay text read “by incorporation into PDA growth medium” for “by filter disk method”; outline: as §1
# [11] = Antifungal activity against Rhizopus stolonifer assessed as mycelial growth at 100 umol/L […] relative to control; type: functional; outline: as §1
# Fulvia fulva [12] = assay: Antifungal activity against Cladosporium fulvum assessed as mycelial growth at 200 umol/L […] relative to control; type: functional; outline: as §1
# Guignardia aesculi [13] = assay: Antifungal activity against Guignardia aesculi assessed as mycelial growth at 50 umol/L by […] relative to control; type: functional; outline: as §1
# Botrytis [14] = assay: Antifungal activity against Botrytis cinerea assessed as mycelial growth at 100 umol/L by filter disk method relative to control; type: functional; conditions: in the assay text read “by incorporation into PDA growth medium” for “by filter disk method”; outline: as §1
# Guignardia aesculi [15] = assay: Antifungal activity against Guignardia aesculi assessed as mycelial growth at 1.5 mg/disk by filter disk method relative to control; type: functional; outline: as §2
# Guignardia aesculi [16] = assay: Antifungal activity against Guignardia aesculi assessed as mycelial growth at 200 umol/L by filter disk method relative to control; type: functional; conditions: in the assay text read “by incorporation into growth medium” for “by filter disk method”; outline: as §1
# Alternaria alternata [17] = assay: Antifungal activity against Alternaria alternata assessed as mycelial growth at 50 umol/L by filter disk method relative to control; type: functional; conditions: in the assay text read “by incorporation into growth medium” for “by filter disk method”; outline: as §1
# Trichoderma viride [18] = assay: Antifungal activity against Trichoderma viride assessed as mycelial growth at 200 umol/L by filter disk method relative to control; type: functional; conditions: in the assay text read “by incorporation into growth medium” for “by filter disk method”; outline: as §1
# Trichoderma viride [19] = assay: Antifungal activity against Trichoderma viride assessed as mycelial growth at 50 umol/L by filter disk method relative to control; type: functional; conditions: in the assay text read “by incorporation into growth medium” for “by filter disk method”; outline: as §1
# [20] = tested on: Fusarium oxysporum f. sp. dianthi; assay: Antifungal activity against Fusarium oxysporum dianthi assessed as mycelial growth at 100 umol/L by […] relative to control; type: functional; outline: as §1
# Trichoderma viride [21] = assay: Antifungal activity against Trichoderma viride assessed as mycelial growth at 100 umol/L by filter disk method relative to control; type: functional; conditions: in the assay text read “by incorporation into growth medium” for “by filter disk method”; outline: as §1
# Penicillium expansum [22] = assay: Antifungal activity against Penicillium expansum assessed as mycelial growth at 200 umol/L […] relative to control; type: functional; outline: as §1
# Aspergillus niger [23] = assay: Antifungal activity against Aspergillus niger assessed as mycelial growth at 200 umol/L by filter disk method relative to control; type: functional; conditions: in the assay text read “by incorporation into growth medium” for “by filter disk method”; outline: as §1
# Penicillium expansum [24] = assay: Antifungal activity against Penicillium expansum assessed as mycelial growth at 100 umol/L […] relative to control; type: functional; outline: as §1
# Guignardia aesculi [25] = assay: Antifungal activity against Guignardia aesculi assessed as mycelial growth at 15 mg/disk by filter disk method relative to control; type: functional; outline: as §2
# Fusarium basilici [26] = assay: Antifungal activity against Fusarium basilici assessed as mycelial growth at 1.5 mg/disk by filter disk method relative to control
# Guignardia aesculi [27] = assay: Antifungal activity against Guignardia aesculi assessed as mycelial growth at 100 umol/L by filter disk method relative to control; type: functional; conditions: in the assay text read “by incorporation into the growth medium” for “by filter disk method”; outline: as §1
# [28] = Antifungal activity against Fusarium oxysporum dianthi assessed as mycelial growth at 50 umol/L […] relative to control; type: functional; conditions: Fusarium oxysporum f. sp. dianthi; outline: as §1
# Guignardia aesculi [29] = assay: Antifungal activity against Guignardia aesculi assessed as mycelial growth at 0.15 mg/disk by filter disk method relative to control; type: functional; outline: as §2
# Globisporangium ultimum [30] = assay: Antifungal activity against Pythium ultimum assessed as mycelial growth at 15 mg/disk by filter disk method relative to control; type: functional; outline: as §2
# [31] = tested on: Fusarium oxysporum f. sp. dianthi; assay: Antifungal activity against Fusarium oxysporum dianthi assessed as mycelial growth at 200 umol/L by […] relative to control; type: functional; outline: as §1
# Alternaria dianthi [32] = assay: Antifungal activity against Alternaria dianthi assessed as mycelial growth at 100 umol/L by filter disk method relative to control; type: functional; conditions: in the assay text read “by incorporation into growth medium” for “by filter disk method”; outline: as §1
# Rhizopus stolonifer [33] = assay: Antifungal activity against Rhizopus stolonifer assessed as mycelial growth at 200 umol/L […] relative to control; type: functional; outline: as §1
# Alternaria alternata [34] = assay: Antifungal activity against Alternaria alternata assessed as mycelial growth at 200 umol/L by filter disk method relative to control; type: functional; conditions: in the assay text read “by incorporation into growth medium” for “by filter disk method”; outline: as §1
# Aspergillus niger [35] = assay: Antifungal activity against Aspergillus niger assessed as mycelial growth at 100 umol/L by filter disk method relative to control; type: functional; conditions: in the assay text read “by incorporation into growth medium” for “by filter disk method”; outline: as §1
# Fusarium basilici [36] = assay: Antifungal activity against Fusarium basilici assessed as mycelial growth at 15 mg/disk by filter disk method relative to control
# Polyporus [37] = assay: Antifungal activity against Polyporus marginatus assessed as mycelial growth at 50 umol/L by filter disk method relative to control; type: functional; conditions: in the assay text read “by incorporation into growth medium” for “by filter disk method”; outline: as §1
# Globisporangium ultimum [38] = assay: Antifungal activity against Pythium ultimum assessed as mycelial growth at 1.5 mg/disk by filter disk method relative to control; type: functional; outline: as §2
# Alternaria dianthi [39] = assay: Antifungal activity against Alternaria dianthi assessed as mycelial growth at 50 umol/L by filter disk method relative to control; type: functional; conditions: in the assay text read “by incorporation into growth medium” for “by filter disk method”; outline: as §1
# Botrytis [40] = assay: Antifungal activity against Botrytis cinerea assessed as mycelial growth at 50 umol/L by filter disk method relative to control; type: functional; conditions: in the assay text read “by incorporation into PDA growth medium” for “by filter disk method”; outline: as §1
# Fulvia fulva [41] = assay: Antifungal activity against Cladosporium fulvum assessed as mycelial growth at 50 umol/L by filter disk method relative to control; type: functional; conditions: in the assay text read “by incorporation into PDA growth medium” for “by filter disk method”; outline: as §1
# [42] = Antifungal activity against Polyporus marginatus assessed as mycelial growth at 200 umol/L by filter disk method relative to control; type: functional; conditions: in the assay text read “by incorporation into growth medium” for “by filter disk method”; outline: as §1
smiles,measurement,setting,value
CC[C@@H](CO)COc1cc2c(C)cc(=O)oc2cc1O [PAVIETIN],Activity,Botrytis [1],51.4%
same,Activity,Alternaria alternata [2],80.2%
same,Activity,Globisporangium ultimum [3],88.4%
same,Activity,Polyporus [4],86.2%
same,Activity,Penicillium expansum [5],68.8%
same,Activity,Aspergillus niger [6],73.2%
same,Activity,Rhizopus stolonifer [7],82%
same,Activity,Fusarium basilici [8],87.8%
same,Activity,Alternaria dianthi [9],64.9%
same,Activity,Fulvia fulva [10],78.3%
same,Activity,[11],71.3%
same,Activity,Fulvia fulva [12],60.8%
same,Activity,Guignardia aesculi [13],84.6%
same,Activity,Botrytis [14],64.6%
same,Activity,Guignardia aesculi [15],64%
same,Activity,Guignardia aesculi [16],20.7%
same,Activity,Alternaria alternata [17],86.8%
same,Activity,Trichoderma viride [18],61.5%
same,Activity,Trichoderma viride [19],78.8%
same,Activity,[20],83.3%
same,Activity,Trichoderma viride [21],70.4%
same,Activity,Penicillium expansum [22],29.9%
same,Activity,Aspergillus niger [23],50%
same,Activity,Penicillium expansum [24],48.4%
same,Activity,Guignardia aesculi [25],33.8%
same,Activity,Fusarium basilici [26],76.4%
same,Activity,Guignardia aesculi [27],46.5%
same,Activity,[28],91.8%
same,Activity,Guignardia aesculi [29],85.3%
same,Activity,Globisporangium ultimum [30],78%
same,Activity,[31],66.9%
same,Activity,Alternaria dianthi [32],77%
same,Activity,Rhizopus stolonifer [33],68.1%
same,Activity,Alternaria alternata [34],58.5%
same,Activity,Aspergillus niger [35],68.6%
same,Activity,Fusarium basilici [36],59%
same,Activity,Polyporus [37],93.6%
same,Activity,Globisporangium ultimum [38],81.6%
same,Activity,Alternaria dianthi [39],89.5%
same,Activity,Botrytis [40],78.8%
same,Activity,Fulvia fulva [41],88.6%
same,Activity,[42],76.1%
